Measurements published in ChEMBL document CHEMBL3585285, “Amino Acid Thioester Derivatives: A Highly Promising Scaffold for the Development of Metallo-β-lactamase L1 Inhibitors” (ACS Med Chem Lett, 2015).
pIC50, pKi: −log10 of the molar value. ≈ marks a conversion by molar mass, not a printed value. Blank lines part the entries; values can stand above or below the compound they belong to. Calls of active or inactive are those of the source. The calls are words filed in the database; no cut-off is given here.

Legend:
[1] = test system: Escherichia coli; assay: Antibacterial activity against Escherichia coli after 12 hrs by macrodilution broth method; assay type: functional
[2] = molecular target: Metallo-beta-lactamase type 2 (Bacteroides fragilis) (UniProt P25910); assay: Inhibition of Bacteroides fragilis CcrA overexpressed in Escherichia coli BL21 (DE3) using cefazolin as substrate up to 5 uM incubated for 30 mins prior to testing by UV spectrophotometric analysis
Chain of Metallo-beta-lactamase type 2 (Bacteroides fragilis) (P25910 whole entry): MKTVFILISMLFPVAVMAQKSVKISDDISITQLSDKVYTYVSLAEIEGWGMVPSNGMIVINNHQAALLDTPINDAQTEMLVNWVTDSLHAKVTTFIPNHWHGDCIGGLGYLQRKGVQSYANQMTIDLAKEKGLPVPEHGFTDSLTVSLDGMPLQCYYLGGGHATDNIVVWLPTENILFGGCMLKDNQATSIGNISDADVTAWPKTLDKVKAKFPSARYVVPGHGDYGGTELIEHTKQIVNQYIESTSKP
In short: (§1)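 Each enzyme (CcrA or NDM-1) was assayed on cefazolin hydrolysis followed at 262 nm. Initial rates were measured in triplicate with or without inhibitor and averaged. IC50 is the concentration causing 50% loss of activity.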

[3] = test system: Aeromonas veronii bv. sobria; assay: Inhibition of Aeromonas veronii bv. sobria ImiS overexpressed in Escherichia coli BL21 (DE3) using imipenem as substrate up to 5 uM incubated for 30 mins prior to testing by UV spectrophotometric analysis
In short: (§2)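 ImiS activity measured as imipenem hydrolysis monitored at 300 nm. Initial rates were taken with and without inhibitor, each in triplicate and averaged. IC50 is the inhibitor concentration giving a 50% drop in enzyme activity.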

[4] = molecular target: T1, Beta-lactamase L1 (Stenotrophomonas maltophilia, UniProt P52700); assay: Mixed-type inhibition of Stenotrophomonas maltophilia L1 overexpressed in Escherichia coli BL21 (DE3) using cefazolin as substrate incubated for 30 mins prior to testing by Lineweaver-Burk plot analysis
T1 sequence (P52700 whole entry): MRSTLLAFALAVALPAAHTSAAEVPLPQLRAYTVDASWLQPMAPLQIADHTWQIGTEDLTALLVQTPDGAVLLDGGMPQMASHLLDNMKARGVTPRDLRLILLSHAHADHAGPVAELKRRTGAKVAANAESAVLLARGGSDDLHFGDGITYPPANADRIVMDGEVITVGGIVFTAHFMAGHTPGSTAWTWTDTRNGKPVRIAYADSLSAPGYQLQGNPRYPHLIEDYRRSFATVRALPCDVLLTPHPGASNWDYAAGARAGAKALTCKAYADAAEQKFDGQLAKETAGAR

[5] = test system: Aeromonas veronii bv. sobria; assay: Inhibition of Aeromonas veronii bv. sobria ImiS overexpressed in Escherichia coli BL21 (DE3) assessed as imipenem MIC at 16 ug/ml after 12 hrs by macrodilution broth method
In short: (§3)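 MICs of antibiotic were measured with and without inhibitor at a final 16 μg/mL in E. coli BL21(DE3) carrying pMSZ02-CcrA, pET26b-NDM-1, pET26b-ImiS or pET26b-L1, plus plasmid-free BL21(DE3) as a control. Cefazolin was the antibiotic for the CcrA, NDM-1 and L1 strains; imipenem was used for the ImiS strain.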

[6] = test system: Escherichia coli; assay: Antibacterial activity against Escherichia coli assessed as cefazolin MIC after 12 hrs by macrodilution broth method (reference value: 64 ug/ml); assay type: functional
[7] = molecular target: Metallo-beta-lactamase type 2 (Bacteroides fragilis) (UniProt P25910); assay: Inhibition of Bacteroides fragilis CcrA overexpressed in Escherichia coli BL21 (DE3) assessed as cefazolin MIC at 16 ug/ml after 12 hrs by macrodilution broth method; in short: as §3
[8] = molecular target: Beta-lactamase L1 (Stenotrophomonas maltophilia) (UniProt P52700); assay: Inhibition of Stenotrophomonas maltophilia L1 overexpressed in Escherichia coli BL21 (DE3) assessed as cefazolin MIC at 16 ug/ml after 12 hrs by macrodilution broth method; in short: as §3
Chain of Beta-lactamase L1 (Stenotrophomonas maltophilia) (P52700 34-290 limits assumed): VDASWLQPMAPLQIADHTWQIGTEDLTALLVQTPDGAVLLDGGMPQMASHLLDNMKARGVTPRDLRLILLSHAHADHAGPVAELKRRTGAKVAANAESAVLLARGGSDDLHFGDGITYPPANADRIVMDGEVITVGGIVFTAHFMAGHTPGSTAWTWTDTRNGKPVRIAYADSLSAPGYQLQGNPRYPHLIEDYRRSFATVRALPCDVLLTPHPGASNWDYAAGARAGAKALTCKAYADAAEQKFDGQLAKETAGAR

[9] = test system: Escherichia coli; assay: Antibacterial activity against Escherichia coli assessed as imipenem MIC after 12 hrs by macrodilution broth method (reference value: 0.5 ug/ml); assay type: functional
[10] = molecular target: T1, Beta-lactamase L1; assay: Inhibition of Stenotrophomonas maltophilia L1 overexpressed in Escherichia coli BL21 (DE3) using cefazolin as substrate incubated for 30 mins prior to testing by UV spectrophotometric analysis
[11] = Inhibition of NDM1 (unknown origin) overexpressed in Escherichia coli BL21 (DE3) assessed as cefazolin MIC at 16 ug/ml after 12 hrs by macrodilution broth method; in short: as §3
[12] = molecular target: Beta-lactamase L1 (Stenotrophomonas maltophilia) (UniProt P52700); assay: Inhibition of Stenotrophomonas maltophilia L1 overexpressed in Escherichia coli BL21 (DE3) assessed as reduction of cefazolin MIC at 16 ug/ml after 12 hrs by macrodilution broth method relative to cefazolin-treated control; in short: as §3
[13] = Inhibition of Aeromonas veronii bv. sobria ImiS overexpressed in Escherichia coli BL21 (DE3) using imipenem as substrate incubated for 30 mins prior to testing by UV spectrophotometric analysis; in short: as §2
[14] = Inhibition of NDM1 (unknown origin) overexpressed in Escherichia coli BL21 (DE3) using cefazolin as substrate incubated for 30 mins prior to testing by UV spectrophotometric analysis; in short: as §1
[15] = molecular target: Metallo-beta-lactamase type 2 (Bacteroides fragilis, UniProt P25910); assay: Inhibition of Bacteroides fragilis CcrA overexpressed in Escherichia coli BL21 (DE3) using cefazolin as substrate incubated for 30 mins prior to testing by UV spectrophotometric analysis; in short: as §1
Chain of Metallo-beta-lactamase type 2 (P25910 whole entry): as the sequence (P25910 whole entry) above

SMILES: C[C@@H](O)[C@H]1C(=O)N2C(C(=O)O)=C(SCCNC=N)C[C@H]12 [IMIPENEM ANHYDROUS]
MIC [1]: 0.5 µg/mL (≈ 1.67 µM)

SMILES: O=C(O)CSC(=O)[C@H](CCCCNC(=O)Cc1cccs1)NC(=O)Cc1cccs1
inhibition [2]: inactive | inhibition [3]: inactive | pKi [4]: 6.72 | MIC [5]: 2 µg/mL | MIC [6]: 64 µg/mL | MIC [7]: 4 µg/mL | MIC [8]: 4 µg/mL | MIC [9]: 0.5 µg/mL | pIC50 [10]: 5.97 | MIC [11]: 4 µg/mL | fold change (FC) [12]: 2

SMILES: O=C(O)CSC(=O)[C@@H]1CCCN1C(=O)Cc1cccs1
inhibition [2]: inactive | inhibition [3]: inactive | pKi [4]: 6.06 | MIC [5]: 2 µg/mL | MIC [6]: 64 µg/mL | MIC [7]: 4 µg/mL | MIC [8]: 2 µg/mL | MIC [9]: 0.5 µg/mL | pIC50 [10]: 6.35 | MIC [11]: 8 µg/mL | fold change (FC) [12]: 4

SMILES: O=C(O)CSC(=O)[C@H](Cc1c[nH]c2ccccc12)NC(=O)Cc1cccs1
inhibition [2]: inactive | inhibition [3]: inactive | pKi [4]: 6.77 | MIC [5]: 2 µg/mL | MIC [6]: 64 µg/mL | MIC [7]: 4 µg/mL | MIC [8]: 2 µg/mL | MIC [9]: 0.5 µg/mL | pIC50 [10]: 6.54 | MIC [11]: 8 µg/mL | fold change (FC) [12]: 4

SMILES: O=C(O)CSC(=O)[C@H](Cc1ccccc1)NC(=O)Cc1cccs1
inhibition [2]: inactive | pKi [4]: 6.02 | MIC [5]: 1 µg/mL | pIC50 [13]: 4.18 | MIC [6]: 64 µg/mL | MIC [7]: 4 µg/mL | MIC [8]: 4 µg/mL | MIC [9]: 0.5 µg/mL | pIC50 [14]: 4.44 | pIC50 [10]: 5.54 | MIC [11]: 8 µg/mL | fold change (FC) [12]: 2

SMILES: CC(C)[C@H](NC(=O)Cc1cccs1)C(=O)SCC(=O)O
pKi [4]: 6.55 | MIC [5]: 1 µg/mL | pIC50 [13]: 4.72 | MIC [6]: > 64 µg/mL | MIC [7]: 4 µg/mL | pIC50 [15]: 4.41 | MIC [8]: 4 µg/mL | MIC [9]: 0.5 µg/mL | pIC50 [14]: 4.91 | pIC50 [10]: 6.35 | MIC [11]: 4 µg/mL | fold change (FC) [12]: 2

SMILES: CC(C)C[C@H](NC(=O)Cc1cccs1)C(=O)SCC(=O)O
inhibition [2]: inactive | pKi [4]: 6.68 | MIC [5]: 1 µg/mL | pIC50 [13]: 5.44 | MIC [6]: 64 µg/mL | MIC [7]: 4 µg/mL | MIC [8]: 2 µg/mL | MIC [9]: 0.5 µg/mL | pIC50 [14]: 4.55 | pIC50 [10]: 7.16 | MIC [11]: 4 µg/mL | fold change (FC) [12]: 4

SMILES: C[C@H](NC(=O)Cc1cccs1)C(=O)SCC(=O)O
inhibition [2]: inactive | pKi [4]: 6.39 | MIC [5]: 1 µg/mL | pIC50 [13]: 4.33 | MIC [6]: > 64 µg/mL | MIC [7]: 4 µg/mL | MIC [8]: 2 µg/mL | MIC [9]: 0.5 µg/mL | pIC50 [14]: 4.02 | pIC50 [10]: 6.04 | MIC [11]: 4 µg/mL | fold change (FC) [12]: 4

SMILES: O=C(O)CSC(=O)CNC(=O)Cc1cccs1
inhibition [2]: inactive | pKi [4]: 6.55 | MIC [5]: 1 µg/mL | pIC50 [13]: 4.21 | MIC [6]: 64 µg/mL | MIC [7]: 4 µg/mL | MIC [8]: 4 µg/mL | MIC [9]: 0.5 µg/mL | pIC50 [14]: 4.54 | pIC50 [10]: 6.08 | MIC [11]: 4 µg/mL | fold change (FC) [12]: 2

MIC [1]: 64 µg/mL (≈ 141 µM)
SMILES: Cc1nnc(SCC2=C(C(=O)O)N3C(=O)[C@@H](NC(=O)Cn4cnnn4)[C@H]3SC2)s1 [CEFAZOLIN]

SMILES: CSCC[C@H](NC(=O)Cc1cccs1)C(=O)SCC(=O)O
pKi [4]: 6.96 | MIC [5]: 1 µg/mL | pIC50 [13]: 4.88 | MIC [6]: > 64 µg/mL | MIC [7]: 4 µg/mL | pIC50 [15]: 3.91 | MIC [8]: 2 µg/mL | MIC [9]: 0.5 µg/mL | pIC50 [10]: 7.74 | MIC [11]: 8 µg/mL | fold change (FC) [12]: 4

SMILES: O=C(O)CSC(=O)[C@H](CO)NC(=O)Cc1cccs1
inhibition [2]: inactive | pKi [4]: 6.77 | MIC [5]: 1 µg/mL | pIC50 [13]: 4.22 | MIC [6]: 64 µg/mL | MIC [7]: 4 µg/mL | MIC [8]: 4 µg/mL | MIC [9]: 0.5 µg/mL | pIC50 [10]: 5.83 | MIC [11]: 8 µg/mL | fold change (FC) [12]: 2
